The results in this text go back to PMC11661184 (bioRxiv, 2024).

Entries after “also recorded” stand apart in the source; their conditions may differ.

One assay deals with WT CaM (Homo sapiens, UniProt P0DP23). The experiment in a line: Isothermal titration calorimetry, WT CaM. It is filed as binding. Conditions: ITC, 2 mM Ca2+. The method, boiled down: (§1)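 The ITC cell held 15 µM CaM variant and the syringe 810 µM hTRPA1¹⁰⁸⁹⁻¹¹¹⁹ peptide. Both were buffer-matched in storage buffer (50 mM Tris pH 8.0, 150 mM NaCl, 2 mM CaCl₂, 0.1 mM PMSF). There were 35 injections spaced 240 s apart, with stirring at 290 RPM. Data were fitted to a one-site model.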
On the technique in general: Isothermal titration calorimetry measures the heat released or taken up as one component is titrated into another.

The target in a further assay is CaM12 (Homo sapiens, UniProt P0DP23). The experiment in a line: Isothermal titration calorimetry, CaM12. It is filed as binding. To be noted: ITC, 2 mM Ca2+. The method, boiled down: as §1
For another assay, the system named is CaM (Calmodulin-agarose). Put plainly: CaM-agarose pulldown of TRPA1 constructs. It counts as binding. The method, boiled down: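 HEK293T cells were transfected with tagged TRPA1 constructs and lysed after 16-24 h in Tris pH 8.0 buffer containing 5 mM DDM and 500 µM EGTA. Free Ca²⁺ was set with CaCl₂, calculated from EGTA constants. 100 µg lysate was incubated with CaM-agarose for 1 h at 4 °C, washed, then eluted with 5 mM EGTA. Detection was by anti-FLAG or anti-MBP immunoblot, with tubulin input control. Enrichment is relative to the maximum within each replicate.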

The next assay relates to 15N-labeled CaM12. The experiment in a line: 15N-1H HSQC NMR, CaM12. It is filed as binding, human. To be noted: 1:1 molar ratio, 25 °C, 700 MHz.
The subject of a further assay is 15N-labeled WT CaM. The experiment in a line: 15N-1H HSQC NMR, WT CaM. It is filed as binding, human. To be noted: 1:1 molar ratio, 25 °C, 700 MHz.
The test system of a further assay is hTRPA1^Δ1109–1119. Put plainly: TEVC block of residual current, hTRPA1^Δ1109–1119. It counts as cell-based, human. Conditions: 10 µM A-967079.
For another assay, the system named is TurboID-CaM C-lobe. Put plainly: Proximity biotinylation in HEK293T cells. It counts as cell-based, human. To be noted: 50 µM biotin 15 min, basal Ca2+; n=4. The method, boiled down: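 HEK293T cells co-expressed 3xFLAG-TurboID or 3xFLAG-TurboID-CaM C-lobe with 3xFLAG-hTRPA1 variants. About 48 h post-transfection, 50 uM biotin was added to the culture medium. After 15 min, cells were lysed and proteins captured on anti-FLAG resin (1 h, 4 °C), then eluted with 125 µg/ml 3xFLAG peptide. Biotinylated proteins were detected with HRP-streptavidin (1:50,000).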

Assay [1] concerns hTRPA1 channel activity in HEK293T cells. The experiment in a line: Ratiometric Ca2+ imaging of TRPA1 variant activity. To be noted: baseline, 10 µM or 100 µM AITC; n=4. It counts as cell-based, human. The method, boiled down: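 HEK293T cells (DMEM, 10% calf serum) were transiently transfected. At 16-24 h they were replated on poly-L-lysine glass, with parallel anti-FLAG immunoblot to check expression. One hour later cells were loaded with 10 µg/mL Fura-2 AM and 0.025% Pluronic F-127 in Ringer's for 1 h at RT. […] At least 90 cells per condition per experiment were analysed, with untransfected background subtracted. Mean ± SEM; two-tailed t-test.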

Another assay deals with V5-tagged WT CaM. Put plainly: Immunofluorescence co-localization with V5-WT CaM in Neuro2A cells. It counts as cell-based, human. The method, boiled down: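 Neuro2A cells were grown in DMEM with 10% FBS, transfected, then placed on poly-L-lysine coverslips for 16-20 h. Cells were fixed in 4% PFA, permeabilised with 0.1% Triton and blocked in 4% BSA. Staining used anti-V5 (1:500), Alexa488 anti-mouse (1:700) and Cy3 anti-FLAG (1:500), each for 45 min at RT. Airyscan images (63x oil) were deconvolved. Per-cell pixel-intensity Pearson's R used thresholds from mono-stained samples. Mean ± SD; two-tailed t-test.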

The subject of assay [2] is hTRPA1 expressed in Xenopus laevis oocytes. It counts as cell-based, human.
The test system is the same in assay [3]. The experiment in a line: Two-electrode voltage clamp, Ca2+ potentiation and desensitization. It is filed as cell-based, human. On the technique in general: In two-electrode clamp one electrode senses voltage and the other passes current.

Turning to “hTRPA1^1089–1119: hTRPA1 distal C-terminus peptide, residues 1089–1119, bacterially purified and liberated from MBP (DRFKKEQMEQRNSRWNTVLRAVKAKTHHLEP)”, the “Number of binding events observed” value in the assay with WT CaM and with CaM12 was “single binding event” in each case. In addition, the “CaM binding of MBP-tagged C-terminal peptides” value in the assay on CaM (Calmodulin-agarose) (MBP-tagged, expressed in HEK293T, absence or presence of Ca2+) was “bound CaM in a Ca^2+-dependent manner”. Also, the “Chemical shift perturbations (CSPs)” value with 15N-labeled CaM12 was “observed predominantly in the C-lobe; also recorded: more CSPs in the C-lobe than WT CaM”; in the assay on 15N-labeled WT CaM, “observed predominantly in the C-lobe”.
As for `CCC(=N\O)/C(C)=C/c1ccc(F)cc1` [A-967079], the “Inhibition of residual activity” value with hTRPA1^Δ1109–1119 is “inhibited”.

B1: hTRPA1^Δ1109–1119: hTRPA1 truncation lacking only the terminal 11 amino acids (protein)
chain: MKRSLRKMWRPGEKKEPQGVVYEDVPDDTEDFKESLKVVFEGSAYGLQNFNKQKKLKRCDDMDTFFLHYAAAEGQIELMEKITRDSSLEVLHEMDDYGNTPLHCAVEKNQIESVKFLLSRGANPNLRNFNMMAPLHIAVQGMNNEVMKVLLEHRTIDVNLEGENGNTAVIIACTTNNSEALQILLKKGAKPCKSNKWGCFPIHQAAFSGSKECMEIILRFGEEHGYSRQLHINFMNNGKATPLHLAVQNGDLEMIKMCLDNGAQIDPVEKGRCTAIHFAATQGATEIVKLMISSYSGSVDIVNTTDGCHETMLHRASLFDHHELADYLISVGADINKIDSEGRSPLILATASASWNIVNLLLSKGAQVDIKDNFGRNFLHLTVQQPYGLKNLRPEFMQMQQIKELVMDEDNDGCTPLHYACRQGGPGSVNNLLGFNVSIHSKSKDKKSPLHFAASYGRINTCQRLLQDISDTRLLNEGDLHGMTPLHLAAKNGHDKVVQLLLKKGALFLSDHNGWTALHHASMGGYTQTMKVILDTNLKCTDRLDEDGNTALHFAAREGHAKAVALLLSHNADIVLNKQQASFLHLALHNKRKEVVLTIIRSKRWDECLKIFSHNSPGNKCPITEMIEYLPECMKVLLDFCMLHSTEDKSCRDYYIEYNFKYLQCPLEFTKKTPTQDVIYEPLTALNAMVQNNRIELLNHPVCKEYLLMKWLAYGFRAHMMNLGSYCLGLIPMTILVVNIKPGMAFNSTGIINETSDHSEILDTTNSYLIKTCMILVFLSSIFGYCKEAGQIFQQKRNYFMDISNVLEWIIYTTGIIFVLPLFVEIPAHLQWQCGAIAVYFYWMNFLLYLQRFENCGIFIVMLEVILKTLLRSTVVFIFLLLAFGLSFYILLNLQDPFSSPLLSIIQTFSMMLGDINYRESFLEPYLRNELAHPVLSFAQLVSFTIFVPIVLMNLLIGLAVGDIAEVQKHASLKRIAMQVELHTSLEKKLPLWFLRKVDQKSTIVYPNKPRSGGMLFHIFCFLFCTGEIRQEIPNADKSLEMEILKQKYRLKDLTFLLEKQHELIKLIIQKMEIISETEDDDSHCSFQDRFKKEQMEQRNSRWNTVLR
For the molecule B1, in the assay with TurboID-CaM C-lobe, the “TRPA1 biotinylation with TurboID-CaM C-lobe” value was “reduced biotinylation”. Further, the “Basal and agonist-evoked channel activity compared to WT hTRPA1” value in assay [1] was “increased basal and agonist-evoked activity”. In addition, in the assay on CaM (Calmodulin-agarose) (basal Ca2+, n=3 independent experiments), the “CaM binding at basal Ca2+ concentration” value was “failed to bind CaM”. Besides, the “Co-localization with WT CaM (deconvolved IF images)” value with V5-tagged WT CaM (resting Neuro2A cells, Airyscan) is recorded as “greatly reduced co-localization”. The “Pearson's correlation coefficient (R) of CaM:TRPA1 co-localization” value with V5-tagged WT CaM (Δ1109–1119 compared to WT, n=41 or 40 cells, ***p=0.0002) was “significant reduction in the CaM:TRPA1 co-localization”. Besides, the “AITC sensitivity versus WT hTRPA1” value in [2] (Ca2+-free) is given as “slightly reduced AITC sensitivities”. Further, the “Gating kinetics and peak current amplitudes” value in assay [2] (absence of Ca2+, activation and closing at +80 mV, n=8) is given as “not significantly different from WT hTRPA1”. In assay [3] (250 µM AITC, 1.8 mM Ca2+, comparable peak current amplitudes), the “Potentiation by extracellular Ca2+” value was “rapid potentiation”. In assay [3] (5 minutes after 1.8 mM extracellular Ca2+, n=10 or 12 oocytes), the “Residual activity after extracellular Ca2+ (of initial activity)” value is 20–30%. For the same molecule, the “Increase in translocated charge versus WT hTRPA1” value is recorded as 5 fold in [3] (+80 mV) and “large, albeit nonsignificant increase” in [3] (−80 mV). Moreover, the “Slowing of potentiation versus WT hTRPA1” value was ~ 1.8 fold in [3] (+80 mV, 1.8 mM Ca2+) and ~ 3 fold in [3] (−80 mV, 1.8 mM Ca2+). For the same molecule, the “Slowing of desensitization versus WT hTRPA1” value in assay [3] (+80 mV, 1.8 mM Ca2+, n=10 or 12 oocytes) was found to be 16 fold; in [3] (−80 mV, 1.8 mM Ca2+, n=10 or 12 oocytes), 10 fold.
